One data set concerns the target Vasopressin V1a receptor (Homo sapiens, UniProt P37288). Description: Binding affinity for human cloned vasopressin V1a receptor expressed in CHO cells. In kind it is cell-based. The essentials: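 Whole-cell competition binding on CHO cells stably expressing human V1a, grown in alpha-MEM with 10% FBS and 250 ug/ml G418. Cells were plated at least 2 days ahead and incubated 30 min at 37 °C in HEPES/BSA/DMEM buffer (pH 7.0) with 1 nM [3H]AVP and 5 test concentrations (usually 0.1–1000 nM), in triplicate. Nonspecific binding was set with 100 nM AVP. Bound radioactivity was SDS-lysed and scintillation-counted. Curve-fit IC50 was converted to Ki with a 0.61 factor.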

Data set [1] is described as follows: Cmax in Sprague-Dawley rat plasma at 20 mg/kg, po. In kind it is ADME, organism-based. Also on record: dose 20 mg/kg, route oral. The procedure, abridged:
(§1)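 Sprague-Dawley rats were gavaged with 20 mg/kg in 23% hydroxypropyl-beta-cyclodextrin with 0.68% lactic acid; the screen co-dosed three compounds per animal. Blood was taken by cardiac puncture under CO2 anesthesia into sodium heparin at 0.25, 0.5, 1, 2, 4, 8, 12 and 24 h, from 3 rats per time point. Plasma was separated within 1 h. Plasma and brain levels were measured by LC/MS.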

Data set [2] can be described thus: Cmax in Sprague-Dawley rat brain at 20 mg/kg, po. In kind it is ADME, organism-based. Also on record: dose 20 mg/kg, route oral. The essentials:
as §1

The nature of data set [3]: Half life in Sprague-Dawley rat brain at 20 mg/kg, po. In kind it is ADME, organism-based. Also on record: dose 20 mg/kg, route oral. The essentials: as §1
A short description of data set [4]: Tmax in Sprague-Dawley rat plasma at 20 mg/kg, po. Also on record: dose 20 mg/kg, route oral. In kind it is ADME, organism-based. The essentials: as §1
Data set [5] is described as follows: Half life in Sprague-Dawley rat plasma at 20 mg/kg, po. The class given is ADME, organism-based. Also on record: dose 20 mg/kg, route oral. The procedure, abridged: as §1
Data set [6] is described as follows: Drug level in dog brain at 10 mg/kg, po after 4 hrs. The class given is ADME, organism-based, Canis lupus familiaris. Also on record: dose 10 mg/kg, route oral. To be noted: read-out: Drug uptake. The procedure, abridged: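 A single dog received an oral dose of 10 mg/kg in 10% DMSO/90% PEG300. Brain regions (cortex, brain stem, cerebellum, hypothalamus, hippocampus) and blood were frozen and stored at −70 °C. Samples were homogenized in pH 9.4 buffer, extracted with ethyl acetate with an extraction reference added, reconstituted in acetonitrile, and quantified by ESI LC/MS/MS against spiked control brain standards.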

pIC50, pKi: −log10 of the molar value.

Sequence of Vasopressin V1a receptor (P37288 whole entry): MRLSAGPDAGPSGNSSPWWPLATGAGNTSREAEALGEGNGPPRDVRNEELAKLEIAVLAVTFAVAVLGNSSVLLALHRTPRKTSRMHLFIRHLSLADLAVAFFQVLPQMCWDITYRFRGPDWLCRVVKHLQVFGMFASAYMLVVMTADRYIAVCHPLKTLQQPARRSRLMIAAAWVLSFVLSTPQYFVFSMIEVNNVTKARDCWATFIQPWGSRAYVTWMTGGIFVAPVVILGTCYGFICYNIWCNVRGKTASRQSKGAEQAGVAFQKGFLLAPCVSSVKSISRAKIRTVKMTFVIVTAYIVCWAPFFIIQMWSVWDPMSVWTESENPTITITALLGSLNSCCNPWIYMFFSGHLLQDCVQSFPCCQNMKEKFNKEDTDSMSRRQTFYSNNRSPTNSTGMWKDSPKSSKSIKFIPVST

On Vasopressin V1a receptor, `CC1(C(C(=O)OCc2ccccc2)N2C(=O)[C@@H](N3C(=O)OC[C@@H]3c3ccccc3)[C@H]2/C=C/c2ccccc2)OCCO1` (stereo not given in full) gave a pIC50 of 7.35. Still for that read-out and setting: with `CC1(C(C(=O)O)N2C(=O)[C@@H](N3C(=O)OC[C@@H]3c3ccccc3)[C@H]2/C=C/c2ccccc2)OCCO1` (stereo not given in full) the figure was below 5.30. Turning to `C[C@H](NC(=O)[C@H](CC(=O)N1CCC(CCN2CCCCC2)CC1)N1C(=O)[C@@H](N2C(=O)OC[C@@H]2c2ccccc2)[C@H]1/C=C/c1ccccc1)c1ccccc1`, the negative logarithm of the Ki (pKi) on Vasopressin V1a receptor was 8.06. `CC1(C(C(=O)OCc2ccccc2)N2C(=O)[C@@H](N3C(=O)c4ccccc4C3=O)[C@H]2/C=C/c2ccccc2)OCCO1` (stereo not given in full): the pIC50 at Vasopressin V1a receptor was 4.21. The same measure, in the same setting: as for `CC(C)C[C@@H](C(=O)NCc1ccccc1Cl)N1C(=O)[C@@H](N2C(=O)OC[C@@H]2c2ccccc2)[C@H]1/C=C/c1ccccc1`, the figure is 6.00. As for `CC(C)C[C@@H](C(=O)NCc1ccc(Cl)cc1)N1C(=O)[C@@H](N2C(=O)OC[C@@H]2c2ccccc2)[C@H]1/C=C/c1ccccc1`, the pIC50 on Vasopressin V1a receptor was 6.58. Turning to `C[C@@H](NC(=O)[C@H](CC(=O)N1CCC(CCN2CCCCC2)CC1)N1C(=O)[C@@H](N2C(=O)OC[C@@H]2c2ccccc2)[C@H]1/C=C/c1ccccc1)c1ccccc1`, the negative logarithm of the Ki (pKi) at Vasopressin V1a receptor is 6.75.

Consider `O=C(NCc1cccc(C(F)(F)F)c1)[C@H](CCC(=O)N1CCN(C2CCCCC2)CC1)N1C(=O)[C@@H](N2C(=O)OC[C@@H]2c2ccccc2)[C@H]1/C=C/c1ccccc1`, for which the negative-log Ki (pKi) at Vasopressin V1a receptor was 9.57. In the case of `CC(C)(C)C(=O)C(C(=O)OCc1ccccc1)N1C(=O)[C@@H](N2C(=O)OC[C@@H]2c2ccccc2)[C@H]1/C=C/c1ccco1` (stereo not given in full), the pIC50 at Vasopressin V1a receptor is 8.70. Consider `O=C(NCc1cccc(C(F)(F)F)c1)[C@@H](CC(=O)N1CCC(N2CCCCC2)CC1)N1C(=O)[C@@H](N2C(=O)OC[C@@H]2c2ccccc2)[C@H]1/C=C/c1ccccc1`, for which the Cmax in data set [1] was 50 ng/mL. As for `O=C(CN1C(=O)[C@@H](N2C(=O)OC[C@@H]2c2ccccc2)[C@H]1/C=C/c1ccccc1)OCc1ccccc1`, the negative-log IC50 (pIC50) at Vasopressin V1a receptor is 6.40. For the compound `O=C(NCc1cccc(C(F)(F)F)c1)[C@@H](CC(=O)N1CCN(N2CCCC2)CC1)N1C(=O)[C@@H](N2C(=O)OC[C@@H]2c2ccccc2)[C@H]1/C=C/c1ccccc1`, the pKi at Vasopressin V1a receptor was 7.56. In turn, `O=C(OCc1ccccc1)C(C(=O)c1ccccc1)N1C(=O)[C@@H](N2C(=O)OC[C@@H]2c2ccccc2)[C@H]1/C=C/c1ccccc1` (stereo not given in full) had a negative-log IC50 (pIC50) on Vasopressin V1a receptor of 7.00. `CN(C)CCNC(=O)[C@H](CC(=O)NCc1cccc(C(F)(F)F)c1)N1C(=O)[C@@H](N2C(=O)OC[C@@H]2c2ccccc2)[C@H]1/C=C/c1ccccc1` gave a negative-log Ki (pKi) on Vasopressin V1a receptor below 6.22.

On to `O=C(NCc1cccc(C(F)(F)F)c1)[C@H](CCC(=O)N1CCN(CCc2ccccc2)CC1)N1C(=O)[C@@H](N2C(=O)OC[C@@H]2c2ccccc2)[C@H]1/C=C/c1ccccc1`, for which the pKi on Vasopressin V1a receptor is 8.93. For the compound `CC(C)(C)C(=O)[C@@H](C(=O)N1CCC(CCN2CCCCC2)CC1)N1C(=O)[C@@H](N2C(=O)OCC2c2ccccc2)C1/C=C/c1ccccc1` (single isomer, unassigned), the negative-log IC50 (pIC50) at Vasopressin V1a receptor is 7.07. Consider `O=C(CC[C@@H](C(=O)NCc1cccc(C(F)(F)F)c1)N1C(=O)[C@@H](N2C(=O)OC[C@@H]2c2ccccc2)[C@H]1/C=C/c1ccccc1)NCCN1CCCCC1`, for which the pKi on Vasopressin V1a receptor is 8.05.

Consider `O=C(NCc1cccc(C(F)(F)F)c1)[C@@H](CCC(=O)N1CCN(CC2CCCCC2)CC1)N1C(=O)[C@@H](N2C(=O)OC[C@@H]2c2ccccc2)[C@H]1/C=C/c1ccccc1`, for which the pKi at Vasopressin V1a receptor was below 7.92. For `CC1(C(C(=O)OCC[Si](C)(C)C)N2C(=O)[C@@H](N3C(=O)OC[C@@H]3c3ccccc3)[C@H]2/C=C/c2ccccc2)OCCO1` (stereo not given in full), at Vasopressin V1a receptor, the pIC50 was 6.39. In the case of `CN(Cc1cccc(C(F)(F)F)c1)C(=O)[C@@H](CC(=O)N1CCC(N2CCCCC2)CC1)N1C(=O)[C@@H](N2C(=O)OC[C@@H]2c2ccccc2)[C@H]1/C=C/c1ccccc1`, the peak concentration (Cmax) in data set [1] was 160 ng/mL; in data set [2], 48 ng/mL. The half-life in data set [3] is 6 h; in data set [5], 4 h. Besides, the time of peak concentration (Tmax) in data set [4] was 4 h. Regarding `O=C(C[C@@H](C(=O)N1CCN(CCc2ccccc2)CC1)N1C(=O)[C@@H](N2C(=O)OC[C@@H]2c2ccccc2)[C@H]1/C=C/c1ccccc1)NCc1cccc(C(F)(F)F)c1`, on Vasopressin V1a receptor, the pKi was 5.21.

Consider `O=C(NCc1cccc(C(F)(F)F)c1)[C@H](CCC(=O)N1CCC(CN2CCCCC2)CC1)N1C(=O)[C@@H](N2C(=O)OC[C@@H]2c2ccccc2)[C@H]1/C=C/c1ccccc1`, for which the pKi at Vasopressin V1a receptor is 8.71.

Turning to `C[C@@H](NC(=O)[C@@H](CC(=O)N1CCC(N2CCCCC2)CC1)N1C(=O)[C@@H](N2C(=O)OC[C@@H]2c2ccccc2)[C@H]1/C=C/c1ccccc1)c1ccccc1`, the figures for the maximum concentration (Cmax) in data set [1] and in data set [2] were 100 ng/mL and 20 ng/mL, respectively. Also, the half-life in data set [3] was 6 h; in data set [5], 2.5 h. Besides, in data set [4], the Tmax is 4 h. For the compound `C[C@@H](NC(=O)[C@@H](CC(=O)N1CCC(N2CCCCC2)CC1)N1C(=O)[C@@H](N2C(=O)OC[C@@H]2c2ccccc2)[C@H]1/C=C/c1ccccc1)c1cccc(C(F)(F)F)c1` [SRX246], the negative logarithm of the Ki (pKi) at Vasopressin V1a receptor was 8.90. Same read-out and setting: with `O=C(NCc1cccc(C(F)(F)F)c1)[C@H](CC(=O)N1CCN(C2CCCC2)CC1)N1C(=O)[C@@H](N2C(=O)OC[C@@H]2c2ccccc2)[C@H]1/C=C/c1ccccc1` the figure was above 7.22; with `O=C(NCc1cccc(C(F)(F)F)c1)[C@H](CC(=O)N1CCN(CCN2CCCC2)CC1)N1C(=O)[C@@H](N2C(=O)OC[C@@H]2c2ccccc2)[C@H]1/C=C/c1ccccc1`, above 7.22.

In turn, `CCCN1CCN(C(=O)CC[C@@H](C(=O)NCc2cccc(C(F)(F)F)c2)N2C(=O)[C@@H](N3C(=O)OC[C@@H]3c3ccccc3)[C@H]2/C=C/c2ccccc2)CC1` had a negative-log Ki (pKi) on Vasopressin V1a receptor of 8.92. The compound `O=C(NCc1cccc(C(F)(F)F)c1)[C@@H](CCC(=O)N1CCC(N2CCCCC2)CC1)N1C(=O)[C@@H](N2C(=O)OC[C@@H]2c2ccccc2)[C@H]1/C=C/c1ccccc1` had a pKi at Vasopressin V1a receptor of 7.52. `CN(C)CCCNC(=O)[C@H](CC(=O)NCc1cccc(C(F)(F)F)c1)N1C(=O)[C@@H](N2C(=O)OC[C@@H]2c2ccccc2)[C@H]1/C=C/c1ccccc1` gave a negative logarithm of the Ki (pKi) on Vasopressin V1a receptor below 6.22. On to `CC(C)(C)C(=O)C(C(=O)OCc1ccccc1)N1C(=O)[C@@H](N2C(=O)OC[C@@H]2c2ccccc2)[C@H]1CCc1ccccc1` (stereo not given in full), for which, on Vasopressin V1a receptor, the pIC50 is below 6.30.

For the compound `C[C@@H](NC(=O)[C@H](CC(=O)N1CCC(N2CCCCC2)CC1)N1C(=O)[C@@H](N2C(=O)OC[C@@H]2c2ccccc2)[C@H]1/C=C/c1ccccc1)c1cccc(C(F)(F)F)c1`, at Vasopressin V1a receptor, the pKi is below 8.22. At Vasopressin V1a receptor, `CC(C)C[C@@H](C(=O)N1CCC(N2CCCCC2)CC1)N1C(=O)[C@@H](N2C(=O)OC[C@@H]2c2ccccc2)[C@H]1/C=C/c1ccccc1` had a pIC50 of 7.27. The same measure, in the same setting: as for `CC(C)C[C@@H](C(=O)NCc1ccccc1)N1C(=O)[C@@H](N2C(=O)OC[C@@H]2c2ccccc2)[C@H]1/C=C/c1ccccc1`, the figure is 6.89. As for `CC(C)C[C@@H](C(=O)N1CCC(CCN2CCCCC2)CC1)N1C(=O)[C@@H](N2C(=O)OC[C@@H]2c2ccccc2)[C@H]1/C=C/c1ccccc1`, in data set [6], the concentration at 4 h was found to be 100 nM. The compound `CC1(C(C(=O)OCc2ccccc2)N2C(=O)C(C)(C)[C@H]2/C=C/c2ccccc2)OCCO1` (stereo not given in full) gave a negative logarithm of the IC50 (pIC50) on Vasopressin V1a receptor below 4.70.

Compound `O=C(NCc1cccc(C(F)(F)F)c1)[C@H](CC(=O)N1CCC(CCN2CCCCC2)CC1)N1C(=O)[C@@H](N2C(=O)OC[C@@H]2c2ccccc2)[C@H]1/C=C/c1ccccc1` had a negative-log Ki (pKi) on Vasopressin V1a receptor of 7.64. Still for that read-out and setting: with `O=C(NCc1cccc(C(F)(F)F)c1)[C@H](CC(=O)N1CCN(C2CCCCC2)CC1)N1C(=O)[C@@H](N2C(=O)OC[C@@H]2c2ccccc2)[C@H]1/C=C/c1ccccc1` the figure was 7.52. Compound `CC(=O)NC1C(=O)N(C(C(=O)OCc2ccccc2)C2(C)OCCO2)[C@@H]1/C=C/c1ccccc1` (stereo not given in full) gave a pIC50 at Vasopressin V1a receptor below 4.70. As to `O=C(NCc1ccc(F)c(C(F)(F)F)c1)[C@H](CCC(=O)N1CCN(C2CCCCC2)CC1)N1C(=O)[C@@H](N2C(=O)OC[C@@H]2c2ccccc2)[C@H]1/C=C/c1ccccc1`, at Vasopressin V1a receptor, the negative-log Ki (pKi) is above 7.52. `CC1(C(C(=O)OCc2ccccc2)N2C(=O)C(N)[C@H]2/C=C/c2ccccc2)OCCO1` (stereo not given in full) had a pIC50 on Vasopressin V1a receptor below 4.70.

For `CC1(C(C(=O)OCc2ccccc2)N2C(=O)C(NC(=O)Nc3ccccc3)[C@H]2/C=C/c2ccccc2)OCCO1` (stereo not given in full), the pIC50 on Vasopressin V1a receptor is below 5.30. On the same count and under the same terms, with `CC(C)(C)C(=O)C(C(=O)OCc1ccccc1)N1C(=O)[C@@H](N2C(=O)OC[C@@H]2c2ccccc2)[C@H]1C=O` (stereo not given in full) the figure was below 4.70.

(Values after ChEMBL document CHEMBL1146370 (Bioorg Med Chem, 2007).)
